# Measurements as given in ChEMBL document CHEMBL1146857 (J Med Chem, 2006).
# The source made the active and inactive calls. No cut-off for these calls is given here.
# Test system: HCT-116
# Experiment: Increase in acetylated histone H4 accumulation in human HCT116 cells after 8 hrs
# Type: functional, cell-based
# Summary of the method: (§1)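 HCT116 cells were treated for 8 h in McCoy5A medium with 0.1% DMSO over a range of concentrations. Acetylated α-tubulin and histone H4 were detected by Western blot and quantified, and EC50 values were estimated from the concentration curves.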
row,Structure (SMILES),Activity
1,CC(C)C(=O)SCCCCCCC(=O)Nc1cccc(-c2ccccc2)c1,Active
2,CC(C)C(=O)SCCCCCCC(=O)Nc1nc(-c2ccccc2)cs1,Active

# Biological target: Histone deacetylase 1 (Homo sapiens, UniProt Q13547)
# Experiment: Inhibition of HDAC1
# Histone deacetylase 1, sequence (Q13547 whole entry): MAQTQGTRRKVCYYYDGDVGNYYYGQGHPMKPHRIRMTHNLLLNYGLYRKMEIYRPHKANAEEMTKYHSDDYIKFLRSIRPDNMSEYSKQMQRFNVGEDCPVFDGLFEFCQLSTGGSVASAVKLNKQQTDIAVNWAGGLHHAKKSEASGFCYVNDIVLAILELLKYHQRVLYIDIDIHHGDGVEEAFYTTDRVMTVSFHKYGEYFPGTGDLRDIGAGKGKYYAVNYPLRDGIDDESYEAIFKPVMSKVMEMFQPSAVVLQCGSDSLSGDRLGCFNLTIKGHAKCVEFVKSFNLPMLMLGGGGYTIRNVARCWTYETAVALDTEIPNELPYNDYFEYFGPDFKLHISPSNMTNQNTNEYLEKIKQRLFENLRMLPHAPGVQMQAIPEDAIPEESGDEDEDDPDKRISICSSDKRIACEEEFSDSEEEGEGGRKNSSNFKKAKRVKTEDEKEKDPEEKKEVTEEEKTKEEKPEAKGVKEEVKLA
row,IC50,Structure (SMILES)
1,1210 nM,CC(C)(C)OC(=O)N[C@@H](CCCCCS)C(=O)NC1CCCC1
2,1270 nM,CC(C)(C)OC(=O)N[C@@H](CCCCCS)C(=O)NC1CCCCC1
3,900 nM,CC(C)(C)OC(=O)N[C@@H](CCCCCS)C(=O)NC1CCCCCC1

# Biological target: Histone deacetylase 4 (Homo sapiens, UniProt P56524)
# Experiment: Inhibition of HDAC4
# Histone deacetylase 4, sequence (P56524 whole entry): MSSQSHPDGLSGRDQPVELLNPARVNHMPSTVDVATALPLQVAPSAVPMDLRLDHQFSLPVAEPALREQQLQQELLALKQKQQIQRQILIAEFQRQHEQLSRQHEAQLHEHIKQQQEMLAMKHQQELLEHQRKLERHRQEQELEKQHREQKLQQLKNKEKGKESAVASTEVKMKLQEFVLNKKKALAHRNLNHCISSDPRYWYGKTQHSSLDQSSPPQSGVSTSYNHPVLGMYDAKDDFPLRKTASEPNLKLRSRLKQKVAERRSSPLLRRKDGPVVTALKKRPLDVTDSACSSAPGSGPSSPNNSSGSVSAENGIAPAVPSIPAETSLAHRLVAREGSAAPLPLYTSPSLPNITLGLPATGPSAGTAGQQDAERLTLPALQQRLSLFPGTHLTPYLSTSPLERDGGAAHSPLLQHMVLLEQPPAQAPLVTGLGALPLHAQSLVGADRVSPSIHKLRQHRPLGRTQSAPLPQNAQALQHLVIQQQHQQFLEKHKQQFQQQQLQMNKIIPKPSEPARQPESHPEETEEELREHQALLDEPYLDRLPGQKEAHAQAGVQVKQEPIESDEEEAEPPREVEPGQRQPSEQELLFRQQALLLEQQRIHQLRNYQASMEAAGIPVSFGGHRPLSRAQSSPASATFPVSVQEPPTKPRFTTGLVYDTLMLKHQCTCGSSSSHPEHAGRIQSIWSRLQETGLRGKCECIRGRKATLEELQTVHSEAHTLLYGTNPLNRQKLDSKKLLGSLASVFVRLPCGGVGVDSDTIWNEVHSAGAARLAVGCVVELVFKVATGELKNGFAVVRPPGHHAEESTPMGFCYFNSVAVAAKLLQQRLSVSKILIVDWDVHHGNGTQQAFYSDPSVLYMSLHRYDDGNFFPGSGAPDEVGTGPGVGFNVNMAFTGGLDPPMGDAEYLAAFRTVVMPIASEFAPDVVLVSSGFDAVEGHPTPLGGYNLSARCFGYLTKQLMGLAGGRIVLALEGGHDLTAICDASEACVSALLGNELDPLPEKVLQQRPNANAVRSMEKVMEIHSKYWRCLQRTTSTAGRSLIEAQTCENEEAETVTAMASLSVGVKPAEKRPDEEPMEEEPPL
row,IC50,Structure (SMILES)
1,1030 nM,CC(C)(C)OC(=O)N[C@@H](CCCCCS)C(=O)NC1CCCC1
2,1140 nM,CC(C)(C)OC(=O)N[C@@H](CCCCCS)C(=O)NC1CCCCC1
3,840 nM,CC(C)(C)OC(=O)N[C@@H](CCCCCS)C(=O)NC1CCCCCC1

# Biological target: T1, Protein deacetylase HDAC6 (Homo sapiens, UniProt Q9UBN7)
# T1 sequence (Q9UBN7 whole entry): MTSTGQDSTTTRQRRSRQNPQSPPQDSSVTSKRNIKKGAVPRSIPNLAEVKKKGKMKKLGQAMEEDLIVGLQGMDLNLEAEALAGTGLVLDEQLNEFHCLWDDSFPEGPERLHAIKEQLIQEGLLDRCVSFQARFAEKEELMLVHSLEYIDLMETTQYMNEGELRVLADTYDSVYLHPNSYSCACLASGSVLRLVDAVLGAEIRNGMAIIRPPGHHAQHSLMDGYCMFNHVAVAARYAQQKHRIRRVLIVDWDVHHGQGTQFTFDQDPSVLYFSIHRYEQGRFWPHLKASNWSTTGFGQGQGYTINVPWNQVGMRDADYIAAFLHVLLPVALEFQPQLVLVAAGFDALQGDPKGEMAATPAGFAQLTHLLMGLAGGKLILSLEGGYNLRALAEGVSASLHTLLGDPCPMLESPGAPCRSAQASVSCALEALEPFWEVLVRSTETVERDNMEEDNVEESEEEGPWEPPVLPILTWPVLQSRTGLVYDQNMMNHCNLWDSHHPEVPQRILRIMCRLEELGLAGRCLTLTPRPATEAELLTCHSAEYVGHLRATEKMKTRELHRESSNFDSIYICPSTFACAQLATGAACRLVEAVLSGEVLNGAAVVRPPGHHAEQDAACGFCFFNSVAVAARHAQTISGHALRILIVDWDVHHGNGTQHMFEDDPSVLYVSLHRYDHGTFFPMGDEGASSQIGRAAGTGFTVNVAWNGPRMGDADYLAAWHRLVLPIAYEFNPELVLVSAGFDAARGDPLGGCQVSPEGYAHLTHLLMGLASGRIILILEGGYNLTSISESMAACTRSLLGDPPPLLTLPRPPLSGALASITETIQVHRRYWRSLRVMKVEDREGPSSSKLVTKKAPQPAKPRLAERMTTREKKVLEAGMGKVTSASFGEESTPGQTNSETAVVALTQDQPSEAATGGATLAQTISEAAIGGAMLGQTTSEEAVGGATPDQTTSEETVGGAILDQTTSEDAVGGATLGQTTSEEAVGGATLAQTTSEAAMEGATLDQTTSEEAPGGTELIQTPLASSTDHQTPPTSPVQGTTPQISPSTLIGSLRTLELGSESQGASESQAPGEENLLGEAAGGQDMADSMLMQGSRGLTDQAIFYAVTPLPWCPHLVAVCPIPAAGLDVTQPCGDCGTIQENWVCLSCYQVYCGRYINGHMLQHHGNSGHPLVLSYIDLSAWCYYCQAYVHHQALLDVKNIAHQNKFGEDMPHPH
# Experiment: Inhibition of HDAC6
row,IC50,Structure (SMILES)
1,29 nM,CC(C)(C)OC(=O)N[C@@H](CCCCCS)C(=O)NC1CCCC1
2,36 nM,CC(C)(C)OC(=O)N[C@@H](CCCCCS)C(=O)NC1CCCCC1
3,23 nM,CC(C)(C)OC(=O)N[C@@H](CCCCCS)C(=O)NC1CCCCCC1

# Organism: Homo sapiens
# Experiment: Selectivity for HDAC6 over HDAC1
row,Selectivity ratio,Structure (SMILES)
1,42,CC(C)(C)OC(=O)N[C@@H](CCCCCS)C(=O)NC1CCCC1
2,35,CC(C)(C)OC(=O)N[C@@H](CCCCCS)C(=O)NC1CCCCC1
3,39,CC(C)(C)OC(=O)N[C@@H](CCCCCS)C(=O)NC1CCCCCC1

# Organism: Homo sapiens
# Experiment: Selectivity for HDAC6 over HDAC4
row,Selectivity ratio,Structure (SMILES)
1,36,CC(C)(C)OC(=O)N[C@@H](CCCCCS)C(=O)NC1CCCC1
2,32,CC(C)(C)OC(=O)N[C@@H](CCCCCS)C(=O)NC1CCCCC1
3,37,CC(C)(C)OC(=O)N[C@@H](CCCCCS)C(=O)NC1CCCCCC1

# Test system: HCT-116
# Experiment: Increase in acetylated alpha-tubulin accumulation in human HCT116 cells after 8 hrs
# Type: functional, cell-based
# Summary of the method: as §1
row,Structure (SMILES),Activity
1,CC(C)C(=O)SCCCCC[C@H](NC(=O)OC(C)(C)C)C(=O)NC1CCCC1,Dose-dependent effect
2,CC(C)C(=O)SCCCCC[C@H](NC(=O)OC(C)(C)C)C(=O)NC(C)(C)C,Dose-dependent effect
3,CC(C)C(=O)SCCCCC[C@H](NC(=O)OC(C)(C)C)C(=O)NC1CCCCCC1,Dose-dependent effect
4,CC(C)C(=O)SCCCCCCC(=O)Nc1nc(-c2ccccc2)cs1,Active
5,CC(C)C(=O)SCCCCC[C@H](NC(=O)OC(C)(C)C)C(=O)NC1CCCCC1,Dose-dependent effect
